Drawing on ChEMBL document CHEMBL3392961, “Synthesis and in vitro characterization of cinnoline and benzimidazole analogues as phosphodiesterase 10A inhibitors” (Bioorg Med Chem Lett, 2015), this text covers IC50 for 21 compounds.

Experiment [1] concerns the target cAMP and cAMP-inhibited cGMP 3',5'-cyclic phosphodiesterase 10A (Homo sapiens, UniProt Q9Y233). As to the kind of experiment: Inhibition of human recombinant PDE10A catalytic domain pre-incubated for 5 mins before [3H]cAMP substrate addition and measured 20 mins post substrate addition by scintillation proximity assay. (In general: SPA uses beads or plates that emit light when radiolabelled molecules are held near them.)

In experiment [2] the target is cGMP-inhibited 3',5'-cyclic phosphodiesterase 3A (Homo sapiens, UniProt Q14432). The experiment is described as follows: Inhibition of human recombinant PDE3A pre-incubated for 5 mins before [3H]cAMP substrate addition and measured 20 mins post substrate addition by scintillation proximity assay. In outline:
(§1)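 Scintillation proximity assay on a fixed amount of recombinant human PDE enzyme, run across varying inhibitor concentrations. The tritiated cyclic nucleotide substrate was used at 1/3 of Km. Background was subtracted, counts were plotted against inhibitor concentration, and IC50 was fitted by non-linear regression. Values are mean ± SD from at least three experiments.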

Experiment [3] has as its target cGMP-inhibited 3',5'-cyclic phosphodiesterase 3B (Homo sapiens, UniProt Q13370). The experiment is described as follows: Inhibition of human recombinant PDE3B pre-incubated for 5 mins before [3H]cAMP substrate addition and measured 20 mins post substrate addition by scintillation proximity assay. The method in brief: as §1
Experiment [4] has as its target 3',5'-cyclic-AMP phosphodiesterase 4A (Homo sapiens, UniProt P27815). As to the kind of experiment: Inhibition of human recombinant PDE4A pre-incubated for 5 mins before [3H]cAMP substrate addition and measured 20 mins post substrate addition by scintillation proximity assay. In outline:
as §1

For experiment [5], the target named is 3',5'-cyclic-AMP phosphodiesterase 4B (Homo sapiens, UniProt Q07343). The experiment is described as follows: Inhibition of human recombinant PDE4B pre-incubated for 5 mins before [3H]cAMP substrate addition and measured 20 mins post substrate addition by scintillation proximity assay. In outline: as §1

Some results are limits rather than exact numbers.

Chain of cAMP and cAMP-inhibited cGMP 3',5'-cyclic phosphodiesterase 10A (Q9Y233 whole entry, the tested form may be a part): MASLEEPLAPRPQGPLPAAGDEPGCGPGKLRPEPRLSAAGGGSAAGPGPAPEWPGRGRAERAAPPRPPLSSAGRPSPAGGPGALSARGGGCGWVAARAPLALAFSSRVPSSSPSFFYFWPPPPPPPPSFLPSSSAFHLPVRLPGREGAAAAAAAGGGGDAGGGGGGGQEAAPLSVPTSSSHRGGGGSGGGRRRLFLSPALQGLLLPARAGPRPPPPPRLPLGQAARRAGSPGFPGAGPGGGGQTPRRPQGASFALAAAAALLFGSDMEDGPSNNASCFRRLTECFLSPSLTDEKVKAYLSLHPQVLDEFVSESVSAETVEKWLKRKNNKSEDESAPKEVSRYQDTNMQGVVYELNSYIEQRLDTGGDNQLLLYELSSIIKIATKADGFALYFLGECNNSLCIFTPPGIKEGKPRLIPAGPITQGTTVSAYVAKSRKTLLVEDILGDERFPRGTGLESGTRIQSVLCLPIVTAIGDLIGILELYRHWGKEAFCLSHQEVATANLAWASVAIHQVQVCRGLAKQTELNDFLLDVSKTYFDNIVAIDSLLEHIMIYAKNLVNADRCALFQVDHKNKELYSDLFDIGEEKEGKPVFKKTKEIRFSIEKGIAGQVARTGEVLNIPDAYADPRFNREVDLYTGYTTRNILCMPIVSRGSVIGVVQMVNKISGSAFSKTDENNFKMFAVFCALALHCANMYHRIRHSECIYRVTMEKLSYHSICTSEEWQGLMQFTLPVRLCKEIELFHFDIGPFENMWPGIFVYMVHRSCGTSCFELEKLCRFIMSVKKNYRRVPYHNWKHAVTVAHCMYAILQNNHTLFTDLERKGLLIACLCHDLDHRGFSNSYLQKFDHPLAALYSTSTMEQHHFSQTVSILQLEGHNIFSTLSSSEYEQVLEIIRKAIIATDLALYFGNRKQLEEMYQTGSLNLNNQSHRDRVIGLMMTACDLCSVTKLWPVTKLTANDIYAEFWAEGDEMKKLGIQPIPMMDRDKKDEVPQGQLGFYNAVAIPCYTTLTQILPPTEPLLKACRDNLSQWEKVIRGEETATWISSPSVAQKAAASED
Chain of 3',5'-cyclic-AMP phosphodiesterase 4B (Q07343 whole entry): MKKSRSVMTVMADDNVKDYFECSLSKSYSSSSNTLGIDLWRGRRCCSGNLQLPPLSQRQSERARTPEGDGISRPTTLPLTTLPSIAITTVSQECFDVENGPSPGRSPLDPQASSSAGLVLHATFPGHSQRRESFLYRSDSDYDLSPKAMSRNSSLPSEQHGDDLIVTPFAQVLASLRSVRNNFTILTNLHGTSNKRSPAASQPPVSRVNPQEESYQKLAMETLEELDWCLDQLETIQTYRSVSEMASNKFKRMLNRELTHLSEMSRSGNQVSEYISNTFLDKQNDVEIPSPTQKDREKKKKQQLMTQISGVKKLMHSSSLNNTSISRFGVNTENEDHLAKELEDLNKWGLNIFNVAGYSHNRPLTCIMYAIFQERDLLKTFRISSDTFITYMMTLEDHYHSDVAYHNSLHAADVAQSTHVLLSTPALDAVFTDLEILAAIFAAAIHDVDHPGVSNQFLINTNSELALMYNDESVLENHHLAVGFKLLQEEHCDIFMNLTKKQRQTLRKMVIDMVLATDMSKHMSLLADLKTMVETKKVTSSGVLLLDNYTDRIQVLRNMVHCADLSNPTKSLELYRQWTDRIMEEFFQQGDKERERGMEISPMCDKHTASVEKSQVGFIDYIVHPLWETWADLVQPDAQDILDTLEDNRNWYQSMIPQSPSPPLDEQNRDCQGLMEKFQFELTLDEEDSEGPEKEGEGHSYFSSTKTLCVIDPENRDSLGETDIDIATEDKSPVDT
Chain of cGMP-inhibited 3',5'-cyclic phosphodiesterase 3B (Q13370 whole entry): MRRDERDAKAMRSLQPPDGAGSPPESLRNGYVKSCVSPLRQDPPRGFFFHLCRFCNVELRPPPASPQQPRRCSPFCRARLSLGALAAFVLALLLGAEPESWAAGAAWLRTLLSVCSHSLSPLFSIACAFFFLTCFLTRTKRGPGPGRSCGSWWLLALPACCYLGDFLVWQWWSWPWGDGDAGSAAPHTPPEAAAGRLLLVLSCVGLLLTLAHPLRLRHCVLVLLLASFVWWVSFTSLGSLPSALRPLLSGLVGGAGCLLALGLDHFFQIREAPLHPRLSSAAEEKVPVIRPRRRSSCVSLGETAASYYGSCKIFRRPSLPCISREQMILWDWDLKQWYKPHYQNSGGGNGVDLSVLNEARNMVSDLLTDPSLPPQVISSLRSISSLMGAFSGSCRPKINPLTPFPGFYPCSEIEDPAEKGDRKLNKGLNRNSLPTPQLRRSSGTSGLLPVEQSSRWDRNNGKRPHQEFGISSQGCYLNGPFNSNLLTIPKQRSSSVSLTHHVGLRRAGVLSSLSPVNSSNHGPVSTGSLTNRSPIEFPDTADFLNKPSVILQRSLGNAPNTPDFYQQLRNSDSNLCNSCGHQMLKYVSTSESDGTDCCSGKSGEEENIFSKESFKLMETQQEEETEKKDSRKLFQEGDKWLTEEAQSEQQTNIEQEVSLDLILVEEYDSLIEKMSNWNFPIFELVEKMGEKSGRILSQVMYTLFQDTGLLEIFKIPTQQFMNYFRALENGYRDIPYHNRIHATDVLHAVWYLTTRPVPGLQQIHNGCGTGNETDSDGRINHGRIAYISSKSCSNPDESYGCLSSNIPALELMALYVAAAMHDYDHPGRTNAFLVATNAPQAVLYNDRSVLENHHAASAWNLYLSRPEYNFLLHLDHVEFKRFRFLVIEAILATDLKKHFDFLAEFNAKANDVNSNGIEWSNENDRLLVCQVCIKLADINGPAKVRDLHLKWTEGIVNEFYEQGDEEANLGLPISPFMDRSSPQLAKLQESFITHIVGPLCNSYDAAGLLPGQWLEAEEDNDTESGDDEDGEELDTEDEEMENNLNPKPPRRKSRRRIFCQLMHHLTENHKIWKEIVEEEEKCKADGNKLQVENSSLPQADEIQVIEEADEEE
Chain of 3',5'-cyclic-AMP phosphodiesterase 4A (P27815 whole entry): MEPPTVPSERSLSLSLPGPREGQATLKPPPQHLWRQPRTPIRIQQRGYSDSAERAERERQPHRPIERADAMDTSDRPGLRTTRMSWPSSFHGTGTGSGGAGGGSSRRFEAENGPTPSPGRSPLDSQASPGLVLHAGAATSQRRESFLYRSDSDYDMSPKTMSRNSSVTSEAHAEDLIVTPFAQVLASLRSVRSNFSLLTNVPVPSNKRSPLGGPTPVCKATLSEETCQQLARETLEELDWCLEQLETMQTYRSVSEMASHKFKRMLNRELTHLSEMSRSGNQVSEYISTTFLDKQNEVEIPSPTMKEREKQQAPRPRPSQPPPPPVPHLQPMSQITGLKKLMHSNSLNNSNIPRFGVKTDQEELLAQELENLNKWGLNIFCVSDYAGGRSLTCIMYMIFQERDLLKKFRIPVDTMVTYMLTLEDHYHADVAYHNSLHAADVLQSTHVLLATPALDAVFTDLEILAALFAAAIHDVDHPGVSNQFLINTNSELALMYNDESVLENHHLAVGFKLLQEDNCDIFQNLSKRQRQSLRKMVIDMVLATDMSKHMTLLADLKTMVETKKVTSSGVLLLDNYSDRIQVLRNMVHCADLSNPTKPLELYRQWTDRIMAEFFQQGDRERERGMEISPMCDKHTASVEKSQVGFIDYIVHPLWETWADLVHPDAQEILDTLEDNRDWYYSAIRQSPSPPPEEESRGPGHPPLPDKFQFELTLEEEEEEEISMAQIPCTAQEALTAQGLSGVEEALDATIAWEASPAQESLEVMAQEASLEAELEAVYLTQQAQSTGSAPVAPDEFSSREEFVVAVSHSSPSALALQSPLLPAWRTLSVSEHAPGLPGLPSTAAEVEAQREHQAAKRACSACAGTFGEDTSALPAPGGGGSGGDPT
Chain of cGMP-inhibited 3',5'-cyclic phosphodiesterase 3A (Q14432 whole entry): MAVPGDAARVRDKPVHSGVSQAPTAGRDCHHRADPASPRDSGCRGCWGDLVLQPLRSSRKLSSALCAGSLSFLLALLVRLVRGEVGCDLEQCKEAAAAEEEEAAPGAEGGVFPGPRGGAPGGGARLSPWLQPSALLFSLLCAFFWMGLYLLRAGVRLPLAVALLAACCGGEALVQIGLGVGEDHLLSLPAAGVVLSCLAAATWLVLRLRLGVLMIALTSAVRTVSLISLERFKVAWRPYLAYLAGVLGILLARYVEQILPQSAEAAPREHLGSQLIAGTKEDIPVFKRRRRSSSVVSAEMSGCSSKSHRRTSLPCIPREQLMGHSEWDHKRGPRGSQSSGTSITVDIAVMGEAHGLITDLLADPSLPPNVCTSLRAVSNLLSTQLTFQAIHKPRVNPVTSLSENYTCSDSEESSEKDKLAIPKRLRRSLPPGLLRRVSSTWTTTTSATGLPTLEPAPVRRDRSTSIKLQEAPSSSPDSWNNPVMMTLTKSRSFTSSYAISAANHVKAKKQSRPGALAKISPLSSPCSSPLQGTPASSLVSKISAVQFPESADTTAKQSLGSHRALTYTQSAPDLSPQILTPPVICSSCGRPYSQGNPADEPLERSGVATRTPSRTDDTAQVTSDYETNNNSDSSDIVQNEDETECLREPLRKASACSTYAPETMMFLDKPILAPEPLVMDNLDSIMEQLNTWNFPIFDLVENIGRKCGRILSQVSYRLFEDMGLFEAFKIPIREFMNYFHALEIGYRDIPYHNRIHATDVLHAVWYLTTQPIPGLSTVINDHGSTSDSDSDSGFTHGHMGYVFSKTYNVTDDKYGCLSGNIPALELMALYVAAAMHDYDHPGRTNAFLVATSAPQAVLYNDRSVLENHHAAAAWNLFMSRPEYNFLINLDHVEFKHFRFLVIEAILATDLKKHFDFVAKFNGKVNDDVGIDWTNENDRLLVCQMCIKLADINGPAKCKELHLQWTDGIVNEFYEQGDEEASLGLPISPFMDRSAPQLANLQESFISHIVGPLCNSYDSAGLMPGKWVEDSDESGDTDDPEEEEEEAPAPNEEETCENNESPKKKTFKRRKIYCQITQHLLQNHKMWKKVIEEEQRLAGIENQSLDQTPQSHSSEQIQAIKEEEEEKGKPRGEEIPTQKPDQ

As for `COc1cc2c(-c3cnc(N4CCC(O)(c5ccc(F)nc5)CC4)c(C)c3)cnnc2cc1OCc1ccccc1`, the IC50 (commonly the concentration that gives 50% inhibition) in experiment [1] (read-out: IC50) came out at 0.35 µM. On to `COc1cc2nncc(-c3cnc(N4CCC(O)(c5ccc(F)nc5)CC4)c(C)c3)c2cc1OC`, for which the IC50 in experiment [1] (read-out: IC50) is 0.00286 µM; in experiment [2], 3.7 µM; in experiment [3], 6.54 µM; in experiment [4] it was 25.4 µM; in experiment [5], 30.6 µM. For `COc1cc2nncc(-c3ccc(N4CCC(O)(c5cccnc5)CC4)nc3)c2cc1OC`, the IC50 in experiment [1] (read-out: IC50) turned out to be 0.014 µM. Consider `COc1cc2c(-c3ccc(N4CCC(C)(O)CC4)nc3)cnnc2cc1OCc1ccccc1`, for which the IC50 in experiment [1] (read-out: IC50) stood at 4.25 µM. With `Cn1c(C(=O)c2ccc(Oc3ncccc3-c3ccccc3)cc2)nc2ccccc21`, the IC50 in experiment [1] (read-out: IC50) was 0.0186 µM. For the compound `COc1cc2c(-c3ccc(N4CCC(C)(O)CC4)nc3)cnnc2cc1O`, in experiment [1] (read-out: IC50), the IC50 worked out at 10.8 µM.

For the compound `COc1cc2nncc(-c3cnc(N4CCC(O)(c5ccc(Cl)nc5)CC4)c(C)c3)c2cc1OC`, in experiment [1] (read-out: IC50), the IC50 was 0.0098 µM.

On to `Cc1cc(-c2cnnc3cc4c(cc23)OCO4)cnc1N1CCC(O)(c2ccc(F)nc2)CC1`, for which the IC50 result in experiment [1] is on record as “Not Active”.

As to `COc1cc2c(-c3ccc(N4CCC(O)(c5cccnc5)CC4)nc3)cnnc2cc1O`, the IC50 in experiment [1] (read-out: IC50) came out at 6.62 µM. For the compound `Cn1c(C(=O)c2ccc(Oc3ncccc3C(=O)c3ccccc3)cc2)nc2ccccc21`, the IC50 entry in experiment [1] was “Not Active”. For the compound `Cn1c(C(=O)c2ccc(Oc3ncccc3-c3cccnc3)cc2)nc2ccccc21`, the IC50 was found to be 0.00373 µM in experiment [1] (read-out: IC50); 167 µM in experiment [2]; 234 µM in experiment [3]; 40.3 µM in experiment [4]; 25.9 µM in experiment [5]. Take `COc1cc2c(-c3cnc(N4CCC(O)(c5ccc(F)nc5)CC4)c(C)c3)cnnc2cc1OCCCF`: in experiment [1] (read-out: IC50), the IC50 worked out at 0.0793 µM.

For the compound `Cc1cc(-c2cnnc3ccccc23)cnc1N1CCC(O)(c2ccc(F)nc2)CC1`, the IC50 result in experiment [1] is “Not Active”. In the case of `COc1ccc(C(=O)c2cccnc2Oc2ccc(C(=O)c3nc4ccccc4n3C)cc2)cc1`, in experiment [1], the IC50 result was “Not Active”.

Turning to `COc1cc2nncc(-c3ccc(N4CCC(C)(O)CC4)nc3)c2cc1OC`, the IC50 in experiment [1] (read-out: IC50) turned out to be 0.0184 µM. As for `COc1cc2nncc(-c3cnc(N4CCC(O)(c5cccnc5)CC4)c(C)c3)c2cc1OC`, the IC50 in experiment [1] (read-out: IC50) is 0.00152 µM; in experiment [2] it was 3.07 µM; in experiment [3], 4.11 µM; in experiment [4], 7.83 µM; in experiment [5] it was 8.73 µM. On to `COc1cc2c(-c3cnc(N4CCC(O)(c5ccc(F)nc5)CC4)c(C)c3)cnnc2cc1OCc1ccc2ccccc2n1`, for which the concentration for half-maximal inhibition (IC50) in experiment [1] (read-out: IC50) came out at 0.518 µM. For `COc1ccc(-c2cccnc2Oc2ccc(C(=O)c3nc4ccccc4n3C)cc2)cc1`, the IC50 in experiment [1] (read-out: IC50) is 0.008 µM. Consider `COc1cc2nncc(-c3cnc(N4CCC(O)(c5cccnc5)CC4)c(Cl)c3)c2cc1OC`, for which the IC50 in experiment [1] (read-out: IC50) was 0.00552 µM.

For `COc1cc2c(-c3ccc(N4CCC(O)(c5cccnc5)CC4)nc3)cnnc2cc1OCc1ccccc1`, in experiment [1] (read-out: IC50), the IC50 amounted to 1.55 µM. On the same count and under the same terms, then `CC(=O)N1CCC(C(=O)c2cccnc2Oc2ccc(C(=O)c3nc4ccccc4n3C)cc2)CC1`, with more than 1.9 µM.
